Test results: ChEMBL document CHEMBL2069215, “Synthesis and biological evaluation of novel triazoles and isoxazoles linked 2-phenyl benzothiazole as potential anticancer agents” (Bioorg Med Chem Lett, 2012)
Active and inactive are the calls of the source. No cut-off for these calls is given here.

Legend:
MCF-10A = experiment: Cytotoxicity against human MCF10A cells after 24 hrs by MTT assay; assay type: cell-based
COLO 205 [1] = experiment: Induction of apoptosis in human COLO205 cells assessed as accumulation at G0 phase at 16 uM after 24 hrs by FACS analysis (reference value: 2.28%); assay type: functional
How it was run: (§1)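 Colo-205 human colon cancer cells were exposed to 8 or 16 µM for 24 h alongside untreated controls. They were then analysed by flow cytometry (FACS) for cell-cycle distribution as percent of cells in G0, G1, S and G2/M. The G0 population was taken as apoptotic cells.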

COLO 205 [2] = experiment: Cell cycle arrest in human COLO205 cells assessed as accumulation at G2/M phase at 16 uM after 24 hrs by FACS analysis (reference value: 23.09 +/- 1.01%); assay type: functional; how it was run: as §1
COLO 205 [3] = experiment: Cell cycle arrest in human COLO205 cells assessed as accumulation at S phase at 16 uM after 24 hrs by FACS analysis (reference value: 3.56 +/- 0.40%); assay type: functional; how it was run: as §1
A549 = experiment: Cytotoxicity against human A549 cells after 24 hrs by MTT assay; assay type: functional, cell-based; conditions: A549, 24 h
How it was run: (§2)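 A549 lung adenocarcinoma, Colo-205 colon and MCF-7 breast carcinoma cells were exposed to compounds at 1 to 64 µM for 24 h. Viability was read by MTT assay, and IC50 values were derived from it.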

COLO 205 [4] = experiment: Cytotoxicity against human COLO205 cells after 24 hrs by MTT assay; assay type: functional, cell-based; conditions: COLO 205, 24 h; how it was run: as §2
COLO 205 [5] = experiment: Induction of apoptosis in human COLO205 cells assessed as accumulation at G0 phase at 8 uM after 24 hrs by FACS analysis (reference value: 2.28%); assay type: functional; how it was run: as §1
COLO 205 [6] = experiment: Cell cycle arrest in human COLO205 cells assessed as accumulation at G2/M phase at 8 uM after 24 hrs by FACS analysis (reference value: 23.09 +/- 1.01%); assay type: functional; how it was run: as §1
MCF7 = experiment: Cytotoxicity against human MCF7 cells after 24 hrs by MTT assay; assay type: functional, cell-based; conditions: MCF7, 24 h; how it was run: as §2
COLO 205 [7] = experiment: Cell cycle arrest in human COLO205 cells assessed as accumulation at G1 phase at 16 uM after 24 hrs by FACS analysis (reference value: 71.02 +/- 1.00%); assay type: functional; how it was run: as §1
COLO 205 [8] = experiment: Cell cycle arrest in human COLO205 cells assessed as accumulation at G1 phase at 8 uM after 24 hrs by FACS analysis (reference value: 71.02 +/- 1.00%); assay type: functional; how it was run: as §1
COLO 205 [9] = experiment: Cell cycle arrest in human COLO205 cells assessed as accumulation at S phase at 8 uM after 24 hrs by FACS analysis (reference value: 3.56 +/- 0.40%); assay type: functional; how it was run: as §1
COLO 205 [10] = experiment: Induction of apoptosis in human COLO205 cells assessed as increase in caspase 3 expression at 8 uM after 24 hrs by Western blot analysis; assay type: functional, cell-based
How it was run: (§3)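 Colo-205 cells were treated at 8 or 16 µM for 24 h and lysed. Western blots of the lysates were probed with antibodies to procaspase-8, procaspase-9, active caspase-3 and cleaved (active) PARP.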

COLO 205 [11] = experiment: Induction of apoptosis in human COLO205 cells assessed as degradation of procaspase 9 at 8 uM after 24 hrs by Western blot analysis; assay type: functional, cell-based; how it was run: as §3
COLO 205 [12] = experiment: Induction of apoptosis in human COLO205 cells assessed as increase in PARP expression at 8 uM after 24 hrs by Western blot analysis; assay type: functional, cell-based; how it was run: as §3
COLO 205 [13] = experiment: Induction of apoptosis in human COLO205 cells assessed as degradation of procaspase 8 at 8 uM after 24 hrs by Western blot analysis; assay type: functional, cell-based; how it was run: as §3

Structure (SMILES) | IC50 (MCF-10A) [µM] | Activity (COLO 205 [1]) [%] | Activity (COLO 205 [2]) [%] | Activity (COLO 205 [3]) [%] | IC50 (A549) [µM] | IC50 (COLO 205 [4]) [µM] | Activity (COLO 205 [5]) [%] | Activity (COLO 205 [6]) [%] | IC50 (MCF7) [µM] | Activity (COLO 205 [7]) [%] | Activity (COLO 205 [8]) [%] | Activity (COLO 205 [9]) [%] | Activity (COLO 205 [10]) | Activity (COLO 205 [11]) | Activity (COLO 205 [12]) | Activity (COLO 205 [13])
FC(F)(F)C(F)(F)C(F)(F)C(F)(F)C(F)(F)C(F)(F)CCn1cc(COc2ccccc2-c2nc3ccccc3s2)nn1 | 35.1 | 11.91 | 22.3 | 4.42 | 15.1 | 14.2 | 2.72 | 20.53 | 19.8 | 61.36 | 73.66 | 3.09 |  |  |  | 
COc1cc(-c2cc(COc3ccccc3-c3nc4ccccc4s3)on2)cc(OC)c1OC | 42.9 |  |  |  | 22.9 | 17.5 |  |  | 25.6 |  |  |  |  |  |  | 
Clc1ccc(-c2cc(COc3ccccc3-c3nc4ccccc4s3)on2)cc1 | 38.8 |  |  |  | 18.8 | 16.4 |  |  | 23.8 |  |  |  |  |  |  | 
Fc1ccc(-n2cc(COc3ccccc3-c3nc4ccccc4s3)nn2)cc1 | 33.3 |  |  |  | 23.3 | 18.9 |  |  | 26.2 |  |  |  |  |  |  | 
c1ccc(-n2cc(COc3ccccc3-c3nc4ccccc4s3)nn2)cc1 | 36.4 |  |  |  | 16.4 | 16.6 |  |  | 26.2 |  |  |  |  |  |  | 
Fc1ccccc1-c1cc(COc2ccccc2-c2nc3ccccc3s2)on1 | 42.5 |  |  |  | 22.5 | 18.3 |  |  | 23.9 |  |  |  |  |  |  | 
FC(F)(F)Oc1ccc(-c2cc(COc3ccccc3-c3nc4ccccc4s3)on2)cc1 | 43.9 |  |  |  | 23.9 | 19.9 |  |  | 26.6 |  |  |  |  |  |  | 
Fc1ccc(-n2cc(COc3ccccc3-c3nc4ccccc4s3)nn2)cc1Cl | 26.3 |  |  |  | 16.3 | 14.4 |  |  | 27.3 |  |  |  |  |  |  | 
Brc1ccc(-c2cc(COc3ccccc3-c3nc4ccccc4s3)on2)cc1 | 29.2 |  |  |  | 19.2 | 16.4 |  |  | 20 |  |  |  |  |  |  | 
COc1ccc(-c2nc3cc(F)ccc3s2)cc1OC | 25.2 | 27.17 | 15.6 | 4.31 | 15.9 | 13.9 | 4.15 | 22.5 | 20.2 | 52.82 | 70.04 | 3.21 |  |  |  | 
FC(F)(F)c1cccc(-n2cc(COc3ccccc3-c3nc4ccccc4s3)nn2)c1 | 31.1 | 40.7 | 10.67 | 2.68 | 11.1 | 10.8 | 4.02 | 21.68 | 18.9 | 45.77 | 70.91 | 3.37 | Active | Active | Active | Active
FC(F)(F)C(F)(F)C(F)(F)C(F)(F)C(F)(F)C(F)(F)C(F)(F)C(F)(F)CCn1cc(COc2ccccc2-c2nc3ccccc3s2)nn1 | 33.1 | 34.45 | 15.18 | 3.79 | 13.1 | 12.2 | 3.3 | 20.22 | 19.2 | 46.57 | 72 | 4.43 |  |  |  | 
COc1ccc(-c2cc(COc3ccccc3-c3nc4ccccc4s3)on2)cc1 | 34.1 |  |  |  | 24.1 | 20.7 |  |  | 22.1 |  |  |  |  |  |  | 
Cc1ccc(-c2cc(COc3ccccc3-c3nc4ccccc4s3)on2)cc1 | 26.4 |  |  |  | 16.4 | 14.2 |  |  | 27.5 |  |  |  |  |  |  | 
